OX1R antag-1 = OX1R (human) antagonism; O43613; OX1R-expressing cells, FRET antagonist read-out; inhibition, % at 6.6 µM; 1.8% of 330,000 active; AID 485270; in the data active = inhibition mostly above about 38%, no sharp cut-off; inactive = mostly below about 40%
OXTR potentiate = potentiates the human oxytocin receptor response | 0.061% of 320,000 active | activation, % at 3 µM | P30559 | AID 2445 | CHO-OTR cells, Fluo-8 calcium fluorescence, potentiator mode; 0% = oxytocin EC15, 100% = EC100;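 active = activation above that plate's cutoff, the mean activation of tested compounds plus 3 SD, cut at about 6.6% in these data, passing the limit was not always enough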
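Dosing: Single dose, 3.0 µM nominal final compound concentration | Material: Human OTR in CHO cells | Technique: Kinetic Fluo-8 calcium fluorescence | Benchmarks: EC15 oxytocin alone as 0%, 75 nM oxytocin as 100% | Probe or stimulus: Oxytocin at about EC15, sub-maximal agonist stimulus | Incubation: Compound 6 min at room temperature before oxytocin, 100 s read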
CHO parental Ca = signal in parental CHO cells, OX1R antagonist counter-screen; inhibition, % at 5.6 µM; parental CHO-K1, ATP-induced calcium, Fluo-8 fluorescence; AID 463079; 0.63% of 330,000 active;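 active = inhibition above that plate's mean sample inhibition plus 3 SD, cut at about 26% in these data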
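Test system: parental CHO cells; detection: calcium-sensitive Fluo-8 fluorescence; evaluation: percent inhibition of calcium signal; also added: ATP as calcium-mobilizing challenge; repeats: one well per compound; control set: ATP-challenged DMSO wells low, unchallenged DMSO wells high; compound: single nominal dose of 5.6 µM per compound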
OXTR agonist = activates the human oxytocin receptor; CHO-OTR cells, Fluo-8 calcium fluorescence; normalized: DMSO 0%, oxytocin 100%; activation, % at 3 µM; 0.32% of 320,000 active; AID 2435;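 active = activation above the mean of all tested compounds plus 3 SD, cutoff set per screening run, cut at about 20% in these data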;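 note: peak over basal fluorescence ratio from a 100 s FLIPR kinetic read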
V1R ag counter = activates human V1a receptor in oxytocin agonist counter-screen; AID 2797; P37288; 0.25% of 320,000 active; activation, % at 3 µM; CHO-V1R cells, Fluo-8 calcium fluorescence, agonist mode; 0% DMSO, 100% 3 nM vasopressin;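 active = activation above the mean activation of all tested compounds plus 3 SD, per screening run, cut at about 20% in these data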;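 note: signal is peak over basal fluorescence ratio across a 100 second FLIPR read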
Target sequence (P37288 whole entry, looked up): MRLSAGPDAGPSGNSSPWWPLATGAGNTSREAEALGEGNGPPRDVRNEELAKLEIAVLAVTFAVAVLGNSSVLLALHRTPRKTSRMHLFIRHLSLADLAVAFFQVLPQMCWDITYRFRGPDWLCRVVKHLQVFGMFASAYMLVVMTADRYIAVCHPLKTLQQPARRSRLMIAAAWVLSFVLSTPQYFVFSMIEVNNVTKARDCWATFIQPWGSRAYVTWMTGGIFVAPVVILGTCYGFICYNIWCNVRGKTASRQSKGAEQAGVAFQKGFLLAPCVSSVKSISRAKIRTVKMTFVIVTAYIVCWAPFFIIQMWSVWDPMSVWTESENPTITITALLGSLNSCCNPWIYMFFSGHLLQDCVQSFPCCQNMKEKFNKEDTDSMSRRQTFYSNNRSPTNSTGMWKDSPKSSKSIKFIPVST
OX1R antag-2 = human HCRTR1 antagonism. CHO/OX1R cells, Fluo-8 calcium fluorescence, orexin A. inhibition, % at 5 µM. O43613. 0.43% of 330,000 active;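 active = inhibition above its plate's threshold, mean inhibition of all tested compounds on the plate plus 3 SD, cut at about 37% in these data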
OX1R HTRF confirm = OX1R (human) antagonism, HTRF confirmed; shares compounds with OX1R antag-1; OX1R-expressing cells, HTRF antagonist assay; inhibition, % at 6.6 µM; 49% of 1,800 active; AID 492964; in the data active = inhibition above about 55%;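 note: CHO cells expressing OX1R stimulated with orexin A at about EC80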
CHO-K1 HTRF cnt = signal in parental CHO-K1 cells, OX1R antagonist counter-screen | shares compounds with OX1R antag-1 | HTRF counterscreen | inhibition, % at 6.6 µM | 48% of 1,800 active | AID 493232; in the data active = inhibition above about 17%
Hits are given with their value. Shown are actives, neighbours in structure and some others; about 2.6% of the full set was active somewhere.

What do the screens show for `C/C=C/C1=CC(=O)C[C@H](c2ccc3c(c2)OCO3)C1`?
OX1R antag-1: inactive; OXTR potentiate: inactive; CHO parental Ca: inactive; OXTR agonist: inactive; V1R ag counter: inactive; OX1R antag-2: inactive

Results for O=[N+]([O-])c1ccc(C[n+]2ccc(Cc3ccccc3)cc2)cc1 ?
OX1R antag-1: 111; OXTR potentiate: inactive; CHO parental Ca: inactive; OXTR agonist: inactive; V1R ag counter: inactive; OX1R antag-2: inactive; OX1R HTRF confirm: 73; CHO-K1 HTRF cnt: 48

How did Cn1c(O)c(N=NC(=O)CNC(=O)c2ccco2)c2ccccc21 do in these assays?
OX1R antag-1: 79; OXTR potentiate: inactive; CHO parental Ca: inactive; OXTR agonist: inactive; V1R ag counter: inactive; OX1R antag-2: inactive; OX1R HTRF confirm: inactive; CHO-K1 HTRF cnt: 48

How did Cc1ccc(C(=O)O)cc1S(=O)(=O)N1CCC(C(=O)O)CC1 do in these assays?
OX1R antag-1: inactive; OXTR potentiate: inactive; CHO parental Ca: inactive; OXTR agonist: inactive; V1R ag counter: inactive; OX1R antag-2: inactive

Results for O=C(O)c1ccc(NC2=C(n3nnc4ccccc43)C(=O)c3ccccc3C2=O)cc1 ?
OX1R antag-1: 174; OXTR potentiate: inactive; CHO parental Ca: inactive; OXTR agonist: inactive; V1R ag counter: inactive; OX1R antag-2: inactive; OX1R HTRF confirm: inactive; CHO-K1 HTRF cnt: 56

How did COc1cccc2oc3cc(C#Cc4ccccn4)ccc3c(=O)c12 do in these assays?
OX1R antag-1: 79; OXTR potentiate: inactive; CHO parental Ca: inactive; OXTR agonist: inactive; V1R ag counter: inactive; OX1R antag-2: inactive; OX1R HTRF confirm: 64; CHO-K1 HTRF cnt: inactive

Results for COC(=O)/C=c1/s/c(=C(/C#N)C(=O)N2CCOCC2)n(-c2ccccc2)c1=O ?
OX1R antag-1: 118; OXTR potentiate: inactive; CHO parental Ca: inactive; OXTR agonist: inactive; V1R ag counter: inactive; OX1R antag-2: inactive; OX1R HTRF confirm: inactive; CHO-K1 HTRF cnt: 49

Results for NC(=O)c1ccc(SCC(=O)NC2CCCCC2)c([N+](=O)[O-])c1 ?
OX1R antag-1: 77; OXTR potentiate: inactive; CHO parental Ca: inactive; OXTR agonist: inactive; V1R ag counter: inactive; OX1R antag-2: inactive; OX1R HTRF confirm: inactive; CHO-K1 HTRF cnt: 35

What do the screens show for `O=[N+]([O-])c1ccccc1CS(=O)(=O)c1ccccc1`?
OX1R antag-1: inactive; OXTR potentiate: inactive; CHO parental Ca: inactive; OXTR agonist: inactive; V1R ag counter: inactive; OX1R antag-2: inactive

Results for Cc1ccccc1-c1nc2cc(NC(=O)C3CC3)ccc2o1 ?
OX1R antag-1: inactive; OXTR potentiate: inactive; CHO parental Ca: inactive; OXTR agonist: inactive; V1R ag counter: inactive; OX1R antag-2: inactive

What do the screens show for `CCn1nc(C)cc1-c1nnc(SCC(=O)Nc2ccccc2)n1CCCOC`?
OX1R antag-1: inactive; OXTR potentiate: inactive; CHO parental Ca: inactive; OXTR agonist: inactive; V1R ag counter: inactive; OX1R antag-2: inactive

How did COc1c(C)cc(C(=O)C2CCCN(C(=O)c3cccc(F)c3)C2)cc1C (stereo not given) do in these assays?
OX1R antag-1: 105.7; OXTR potentiate: inactive; CHO parental Ca: inactive; OXTR agonist: inactive; V1R ag counter: inactive; OX1R antag-2: inactive; OX1R HTRF confirm: 87.7; CHO-K1 HTRF cnt: inactive

What do the screens show for `O=c1c2ccccc2nc2c3ccccc3c(NCc3ccccn3)nn12`?
OX1R antag-1: 90; OXTR potentiate: inactive; CHO parental Ca: inactive; OXTR agonist: inactive; V1R ag counter: inactive; OX1R antag-2: inactive; OX1R HTRF confirm: 88; CHO-K1 HTRF cnt: inactive

How did COc1cc(-c2ccc3oc(-c4cccc(C)c4)c(C#CC4(O)CCCCC4)c3c2)cc(OC)c1OC do in these assays?
OX1R antag-1: inactive; OXTR potentiate: inactive; CHO parental Ca: inactive; OXTR agonist: inactive; V1R ag counter: inactive; OX1R antag-2: inactive

Results for O=C(NCCN1C(=O)S/C(=C\c2cccs2)C1=O)c1ccco1 ?
OX1R antag-1: inactive; OXTR potentiate: inactive; CHO parental Ca: inactive; OXTR agonist: inactive; V1R ag counter: inactive; OX1R antag-2: inactive

Results for Cn1ccc2cc(-c3csc(N4CCC(C(N)=O)CC4)n3)ccc21 ?
OX1R antag-1: inactive; OXTR potentiate: inactive; CHO parental Ca: inactive; OXTR agonist: inactive; V1R ag counter: inactive; OX1R antag-2: inactive

What do the screens show for `O=[N+]([O-])c1cc(S(=O)(=O)C(F)(F)F)ccc1Sc1nc2ccccc2s1`?
OX1R antag-1: inactive; OXTR potentiate: inactive; CHO parental Ca: inactive; OXTR agonist: inactive; V1R ag counter: inactive; OX1R antag-2: inactive

How did CCOC(=O)N1CCN(C2=C(NS(=O)(=O)c3ccc(C)cc3)C(=O)c3ccccc3C2=O)CC1 do in these assays?
OX1R antag-1: 83; OXTR potentiate: inactive; CHO parental Ca: inactive; OXTR agonist: inactive; V1R ag counter: inactive; OX1R antag-2: inactive; OX1R HTRF confirm: 58; CHO-K1 HTRF cnt: 91

Results for Cc1nc(C(=O)Nc2ccccc2Cl)cc2c1[nH]c1ccccc12 ?
OX1R antag-1: inactive; OXTR potentiate: inactive; CHO parental Ca: inactive; OXTR agonist: inactive; V1R ag counter: inactive; OX1R antag-2: inactive

What do the screens show for `COc1ccc(/C=c2\s/c(=C/C(=O)c3ccc(C)cc3)[nH]c2=O)cc1OC`?
OX1R antag-1: 82; OXTR potentiate: inactive; CHO parental Ca: inactive; OXTR agonist: inactive; V1R ag counter: inactive; OX1R antag-2: inactive; OX1R HTRF confirm: 84; CHO-K1 HTRF cnt: 19

How did CC1CCC/C(=N/Nc2ccc([N+](=O)[O-])cc2[N+](=O)[O-])C1 (stereo not given) do in these assays?
OX1R antag-1: 107; OXTR potentiate: inactive; CHO parental Ca: inactive; OXTR agonist: inactive; V1R ag counter: inactive; OX1R antag-2: inactive; OX1R HTRF confirm: inactive; CHO-K1 HTRF cnt: 27

How did O=C(C1CCCO1)N1CCN(S(=O)(=O)c2cccc3nsnc23)CC1 (stereo not given) do in these assays?
OX1R antag-1: 96; OXTR potentiate: inactive; CHO parental Ca: inactive; OXTR agonist: inactive; V1R ag counter: inactive; OX1R antag-2: inactive; OX1R HTRF confirm: inactive; CHO-K1 HTRF cnt: 56

How did Cc1oc2c(c1C(=O)O)C(=O)c1ccccc1C2=O do in these assays?
OX1R antag-1: 97; OXTR potentiate: inactive; CHO parental Ca: inactive; OXTR agonist: inactive; V1R ag counter: inactive; OX1R antag-2: inactive; OX1R HTRF confirm: 72; CHO-K1 HTRF cnt: 86

How did CC(Oc1ccc2c(-c3ccccc3)cc(=O)oc2c1)C(=O)N1CCOCC1 (stereo not given) do in these assays?
OX1R antag-1: inactive; OXTR potentiate: inactive; CHO parental Ca: inactive; OXTR agonist: inactive; V1R ag counter: inactive; OX1R antag-2: inactive

What do the screens show for `CCCC(=O)NC(=S)Nc1ccc(S(=O)(=O)Nc2ccc(OCC)cc2)cc1`?
OX1R antag-1: inactive; OXTR potentiate: inactive; CHO parental Ca: inactive; OXTR agonist: inactive; V1R ag counter: inactive; OX1R antag-2: inactive
